Assay results: ChEMBL document CHEMBL1671644, “Inhibition of human immunodeficiency virus type 1 infection by the candidate microbicide dapivirine, a nonnucleoside reverse transcriptase inhibitor” (Antimicrob Agents Chemother, 2009)

Legend:
[1] = test system: Human immunodeficiency virus 1; assay: Antiviral activity against HIV-1 SM024 harboring NNTRI 190A mutant infected in human MT4 cells assessed as inhibition of viral replication relative to HIV-1 3B; format: functional
How it was run: (§1)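 MT-4 cells (3 x 10^4/well) infected with site-directed mutants or recombinant clinical isolates (200 TCID50/well) with drug, cultured 3 to 5 days. Viability read by MTT colorimetric antivirogram assay. IC50 by nonlinear regression; fold change = IC50 for the test isolate / IC50 for wild-type HIV-1 IIIB tested in parallel (mean or median).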

[2] = test system: Human immunodeficiency virus 1; assay: Antiviral activity against HIV-1 subtype CRF05_DF V022833 harboring NNRTI V179I mutant infected in human MT4 cells assessed as inhibition of viral replication relative to HIV-1 3B; format: functional; how it was run: as §1

Cc1cc(C)c(Nc2ccnc(Nc3ccc(C#N)cc3)n2)c(C)c1 [DAPIVIRINE]
Ratio IC50 [1]: 1 | Ratio IC50 [2]: 1
